Our source for the inhibition and IC50 values is ChEMBL document CHEMBL1145158, “Selective substrate-based inhibitors of mammalian dimethylarginine dimethylaminohydrolase” (J Med Chem, 2005).

Assay [1] is filed under the species Rattus norvegicus. Description: Inhibition of [14C]-L-NMMA (1 umol/L) binding to dimethylarginine dimethylaminohydrolase of rat kidney homogenate at 1 mM. The method, boiled down: (§1)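 Rat kidney homogenized in PBS with PMSF 1 mM and leupeptin, pepstatin, chymostatin (5 µg/mL each), then spun; high-speed supernatant used as enzyme source (both DDAH isoforms). [14C]L-NMMA 1 µmol/L added, 1 h at 37 °C; stopped with neutral-pH Dowex resin binding unmetabolized L-NMMA. [14C]citrulline counted by scintillation. Screening at 1 mM or 100 µM; IC50 determined for actives.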

Assay [2] in a line: Inhibition of [14C]-L-NMMA (1 umol/L) binding to dimethylarginine dimethylaminohydrolase of rat kidney homogenate. The method in brief: as §1
Assay [3] is filed under the species Rattus norvegicus. Description: Inhibition of [14C]-L-NMMA (1 umol/L) binding to dimethylarginine dimethylaminohydrolase of rat kidney homogenate 100 uM. The method, boiled down: as §1

As usually defined, the inhibition is the change of the read-out against control, counted positive when it falls. By IC50 is commonly meant the concentration needed to halve the response being measured. A high value points to lower potency. Consider `C/N=C(\N)NCC[C@H](N)C(=O)O`, for which, in the assay listed under Rattus norvegicus [1], the inhibition is 48%. This compound showed an IC50 in assay [2] of 1510 µM.

`COCCNC(=N)NCCC[C@H](N)C(=O)O`: in the assay filed under Rattus norvegicus [3], the inhibition came to 100%. The compound also returned a 50% inhibitory concentration (IC50) in assay [2] of 22 µM.

In the assay filed under Rattus norvegicus [3], `COCC/N=C(/N)NCCC[C@H](N)C(=O)OC` came in with an inhibition of 83%. Besides, the IC50 in assay [2] was 20 µM.

The compound `CCCOC(=O)[C@@H](N)CC/N=C(\N)NCCOC` had an inhibition in the assay listed under Rattus norvegicus [3] of 64%. The compound further came in with an IC50 in assay [2] of 111 µM.

`CN(C)C(=N)NCC[C@H](N)C(=O)O` had an inhibition in the assay listed under Rattus norvegicus [1] of 85%. Besides, the IC50 in assay [2] was determined as 325 µM.

Regarding `N/C(=N\CC[C@H](N)C(=O)O)N1CCCCC1`, in the assay filed under Rattus norvegicus [1], the inhibition came to 74%. This compound had an IC50 in assay [2] of 264 µM.

Take `CC(C)OCC/N=C(\N)NCC[C@H](N)C(=O)O`: in the assay filed under Rattus norvegicus [1], the inhibition is 97%. In addition, in assay [2], the IC50 was found to be 301 µM.

`COCC/N=C(\N)NCC[C@H](N)C(=O)O` gave an inhibition in the assay filed under Rattus norvegicus [1] of 90%. For the same compound, the half-inhibitory concentration (IC50) in assay [2] was determined as 189 µM.

The compound `COCCN/C(N)=N/CC[C@H](N)C(=O)OC(C)C` displayed an inhibition in the assay filed under Rattus norvegicus [3] of 30%. The compound also yielded an IC50 in assay [2] of 189 µM.

Consider `CC/N=C(\N)NCC[C@H](N)C(=O)O`, for which the inhibition in the assay filed under Rattus norvegicus [1] turned out to be 100%. In assay [2], this compound returned an IC50 of 300 µM.
